Measurements reported in ChEMBL document CHEMBL4364292, “Discovery of a Potent and Selective CCR4 Antagonist That Inhibits Treg Trafficking into the Tumor Microenvironment” (J Med Chem, 2019).
Each block holds one compound with its values, some of them ahead of it.

How the values were obtained:
[1] = target: T1, C-C chemokine receptor type 4 (Homo sapiens, UniProt P51679); experiment: Antagonist activity at human CCR4 expressed in rat chem-5 cells assessed as inhibition of CCL22-induced calcium flux measured at 2.5 secs time interval for 45 secs by fluorescence assay; type: functional, cell-based
T1 sequence (P51679 whole entry): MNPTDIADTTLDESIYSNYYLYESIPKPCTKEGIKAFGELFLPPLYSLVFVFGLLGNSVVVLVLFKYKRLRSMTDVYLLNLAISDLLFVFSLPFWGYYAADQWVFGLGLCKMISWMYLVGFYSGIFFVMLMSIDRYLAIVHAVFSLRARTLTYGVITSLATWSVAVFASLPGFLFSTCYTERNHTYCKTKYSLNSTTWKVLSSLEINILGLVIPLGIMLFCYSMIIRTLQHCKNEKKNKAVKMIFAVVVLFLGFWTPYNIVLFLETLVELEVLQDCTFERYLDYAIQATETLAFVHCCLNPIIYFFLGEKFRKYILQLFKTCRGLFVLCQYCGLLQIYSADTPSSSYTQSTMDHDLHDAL
In short: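 Calcium flux functional readout of CCR4 antagonism, run without serum; IC50 reported.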

[2] = Half-life in mouse; type: ADME, organism-based; conditions: in vivo
Cytochrome P450 2C19 = Cytochrome P450 2C19 (Homo sapiens, UniProt P33261); experiment: Inhibition of CYP2C19 (unknown origin); type: ADME
In short: (§1)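 CYP inhibition tested against 1A2, 2C9, 2C19, 2D6 and 3A4; IC50 in μM.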

[3] = Volume of distribution at steady state in mouse; type: ADME, organism-based; conditions: in vivo, read-out: Vdss
[4] = Oral bioavailability in cynomolgus monkey at 2 mg/kg, po; type: ADME, organism-based, Macaca fascicularis; conditions: in vivo
In short: (§2)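 Cross-species PK (dog, cynomolgus monkey): 0.5 mg/kg IV or 2 mg/kg PO; three animals per group.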

[5] = Oral bioavailability in rat at 2 mg/kg, po; type: ADME, organism-based; conditions: in vivo
[6] = AUC(0 to infinity) in rat at 2 mg/kg, po; type: ADME, organism-based; design: dose 2 mg/kg, route oral, time infinity; conditions: in vivo
[7] = Clearance in mouse; type: ADME, organism-based; conditions: in vivo
[8] = Terminal half-life in rat at 0.5 mg/kg, iv; type: ADME, organism-based; conditions: in vivo, read-out: beta t1/2 (converted)
[9] = Hepatic clearance in dog at 0.5 mg/kg, iv or 2 mg/kg, po; type: ADME, organism-based, Canis lupus familiaris; conditions: in vivo; in short: as §2
[10] = Hepatic clearance in rat at 0.5 mg/kg, iv or 2 mg/kg, po; type: ADME, organism-based; conditions: in vivo
[11] = Bioavailability in mouse; type: ADME, organism-based; conditions: in vivo
Cytochrome P450 3A4 = Cytochrome P450 3A4 (Homo sapiens, UniProt P08684); experiment: Inhibition of CYP3A4 (unknown origin); type: ADME; in short: as §1
Cytochrome P450 2D6 = Cytochrome P450 2D6 (Homo sapiens, UniProt P10635); experiment: Inhibition of CYP2D6 (unknown origin); type: ADME; in short: as §1
[12] = Terminal half-life in rat at 0.5 mg/kg, iv or 2 mg/kg, po; type: ADME, organism-based; conditions: in vivo, read-out: beta t1/2 (converted)
Mus musculus [13] = experiment: Inhibition of anti-CD3/CD28-stimulated B6-Foxp3 GFP positive mouse T-reg cell migration into tumor of mouse Pan02 cells implanted in po dosed C57BL/6 mouse assessed as decrease in number of GFP positive T-reg cells in tumor treated 24 hrs prior to T-reg cell addition followed by daily compound dosing for subsequent 4 days and measured on day 6 by flow cytometry; type: functional, organism-based
In short: (§3)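 Pan02 pancreatic tumor-bearing mice dosed QD for 6 days at 10 or 30 mg/kg. GFP+ induced Treg, made from naive CD4+ T cells of Foxp3-GFP transgenic mice, injected 24 h after first dose. GFP+ Treg counted in tumor and spleen versus vehicle group; plasma level taken 24 h after last dose; one-way ANOVA.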

[14] = Hepatic clearance in cynomolgus monkey at 0.5 mg/kg, iv or 2 mg/kg, po; type: ADME, organism-based, Macaca fascicularis; conditions: in vivo; in short: as §2
[15] = Terminal half-life in cynomolgus monkey at 0.5 mg/kg, iv; type: ADME, organism-based, Macaca fascicularis; conditions: in vivo, read-out: beta t1/2 (converted); in short: as §2
Mus musculus [16] = experiment: Inhibition of anti-CD3/CD28-stimulated B6-Foxp3 GFP positive mouse T-reg cell migration into tumor of mouse Pan02 cells implanted in C57BL/6 mouse assessed as decrease in number of GFP positive T-reg cells in tumor at 30 mg/kg, po qd treated 24 hrs prior to T-reg cell addition followed by compound dosing for subsequent 4 days and measured on day 6 by flow cytometry relative to control; type: functional; conditions: C57BL/6, Pan02, po; in short: as §3
Cytochrome P450 2C9 = Cytochrome P450 2C9 (Homo sapiens, UniProt P11712); experiment: Inhibition of CYP2C9 (unknown origin); type: ADME; in short: as §1
[17] = Oral bioavailability in dog at 2 mg/kg, po; type: ADME, organism-based, Canis lupus familiaris; conditions: in vivo; in short: as §2
[18] = Stability in human hepatocytes assessed as compound remaining incubated for 60 mins under shaking condition by LC-MS/MS analysis; type: ADME, cell-based, Hepatocyte; conditions: read-out: Stability
In short: (§4)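 Human and rat hepatocytes exposed to compound; percent parent remaining reported.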

[19] = Volume of distribution at steady state in rat at 0.5 mg/kg, iv or 2 mg/kg, po; type: ADME, organism-based; conditions: in vivo, read-out: Vdss
[20] = Terminal half-life in dog at 0.5 mg/kg, iv; type: ADME, organism-based, Canis lupus familiaris; conditions: in vivo, read-out: beta t1/2 (converted); in short: as §2
[21] = Stability in rat hepatocytes assessed as compound remaining incubated for 60 mins under shaking condition by LC-MS/MS analysis; type: ADME, cell-based, Hepatocyte; conditions: read-out: Stability; in short: as §4
Cytochrome P450 1A2 = target: T2, Cytochrome P450 1A2 (Homo sapiens, UniProt P05177); experiment: Inhibition of CYP1A2 (unknown origin); type: ADME; in short: as §1
T2 sequence (P05177 whole entry): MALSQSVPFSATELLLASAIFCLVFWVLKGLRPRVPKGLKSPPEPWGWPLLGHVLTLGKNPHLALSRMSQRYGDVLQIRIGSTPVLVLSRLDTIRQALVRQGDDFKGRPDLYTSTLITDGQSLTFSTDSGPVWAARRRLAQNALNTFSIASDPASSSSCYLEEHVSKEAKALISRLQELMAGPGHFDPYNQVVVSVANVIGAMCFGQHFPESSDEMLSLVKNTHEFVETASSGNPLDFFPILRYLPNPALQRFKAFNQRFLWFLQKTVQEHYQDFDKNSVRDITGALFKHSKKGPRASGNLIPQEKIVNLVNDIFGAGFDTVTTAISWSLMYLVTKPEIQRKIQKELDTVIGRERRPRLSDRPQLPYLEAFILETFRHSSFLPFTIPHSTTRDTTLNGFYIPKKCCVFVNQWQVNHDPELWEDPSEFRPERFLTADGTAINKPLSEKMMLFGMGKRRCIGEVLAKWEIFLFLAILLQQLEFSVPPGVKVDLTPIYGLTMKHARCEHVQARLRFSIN

[22] = AUCinfinity in rat at 0.5 mg/kg, iv; type: ADME, organism-based; design: dose 0.5 mg/kg, route intravenous, time infinity; conditions: in vivo
[23] = Hepatic clearance in rat at 0.5 mg/kg, iv; type: ADME, organism-based; conditions: in vivo

Sequence of Cytochrome P450 2C9 (P11712 whole entry): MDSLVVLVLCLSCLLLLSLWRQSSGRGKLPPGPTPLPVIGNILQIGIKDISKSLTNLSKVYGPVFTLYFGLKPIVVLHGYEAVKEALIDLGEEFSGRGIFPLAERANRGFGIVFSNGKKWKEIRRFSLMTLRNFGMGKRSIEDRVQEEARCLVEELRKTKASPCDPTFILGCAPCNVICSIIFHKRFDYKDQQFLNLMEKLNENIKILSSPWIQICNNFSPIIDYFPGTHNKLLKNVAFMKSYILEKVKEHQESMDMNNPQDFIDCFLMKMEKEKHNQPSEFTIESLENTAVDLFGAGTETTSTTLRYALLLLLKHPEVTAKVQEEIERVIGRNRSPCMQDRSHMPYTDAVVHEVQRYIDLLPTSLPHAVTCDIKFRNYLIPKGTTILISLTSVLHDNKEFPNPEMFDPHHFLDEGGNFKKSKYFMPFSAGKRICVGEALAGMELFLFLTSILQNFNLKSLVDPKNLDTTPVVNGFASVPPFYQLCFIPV
Sequence of Cytochrome P450 2D6 (P10635 whole entry): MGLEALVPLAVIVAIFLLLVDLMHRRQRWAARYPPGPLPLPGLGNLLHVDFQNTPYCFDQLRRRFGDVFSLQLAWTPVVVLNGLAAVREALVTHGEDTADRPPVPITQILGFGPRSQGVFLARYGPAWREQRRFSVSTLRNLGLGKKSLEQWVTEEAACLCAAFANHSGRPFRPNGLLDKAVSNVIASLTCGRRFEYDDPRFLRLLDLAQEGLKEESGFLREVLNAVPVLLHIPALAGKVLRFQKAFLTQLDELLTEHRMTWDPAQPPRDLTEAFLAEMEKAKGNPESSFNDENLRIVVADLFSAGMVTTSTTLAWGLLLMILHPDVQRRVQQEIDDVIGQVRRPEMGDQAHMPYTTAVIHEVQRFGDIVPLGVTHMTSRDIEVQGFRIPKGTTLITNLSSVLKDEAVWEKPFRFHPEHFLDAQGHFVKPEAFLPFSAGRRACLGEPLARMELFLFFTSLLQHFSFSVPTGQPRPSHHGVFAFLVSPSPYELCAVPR
Sequence of Cytochrome P450 2C19 (P33261 whole entry): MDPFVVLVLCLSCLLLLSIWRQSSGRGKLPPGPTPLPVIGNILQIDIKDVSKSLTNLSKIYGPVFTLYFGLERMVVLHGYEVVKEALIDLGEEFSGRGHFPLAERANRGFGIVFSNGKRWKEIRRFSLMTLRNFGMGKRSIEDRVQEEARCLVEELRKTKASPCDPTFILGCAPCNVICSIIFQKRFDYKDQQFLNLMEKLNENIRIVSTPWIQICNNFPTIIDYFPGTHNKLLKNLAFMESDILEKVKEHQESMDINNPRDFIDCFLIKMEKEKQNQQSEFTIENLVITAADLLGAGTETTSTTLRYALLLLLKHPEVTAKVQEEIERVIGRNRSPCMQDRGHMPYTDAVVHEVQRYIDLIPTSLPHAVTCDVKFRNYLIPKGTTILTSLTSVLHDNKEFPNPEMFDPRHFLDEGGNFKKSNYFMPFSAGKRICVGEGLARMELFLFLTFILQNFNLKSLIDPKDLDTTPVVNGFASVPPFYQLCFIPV
Sequence of Cytochrome P450 3A4 (P08684 whole entry): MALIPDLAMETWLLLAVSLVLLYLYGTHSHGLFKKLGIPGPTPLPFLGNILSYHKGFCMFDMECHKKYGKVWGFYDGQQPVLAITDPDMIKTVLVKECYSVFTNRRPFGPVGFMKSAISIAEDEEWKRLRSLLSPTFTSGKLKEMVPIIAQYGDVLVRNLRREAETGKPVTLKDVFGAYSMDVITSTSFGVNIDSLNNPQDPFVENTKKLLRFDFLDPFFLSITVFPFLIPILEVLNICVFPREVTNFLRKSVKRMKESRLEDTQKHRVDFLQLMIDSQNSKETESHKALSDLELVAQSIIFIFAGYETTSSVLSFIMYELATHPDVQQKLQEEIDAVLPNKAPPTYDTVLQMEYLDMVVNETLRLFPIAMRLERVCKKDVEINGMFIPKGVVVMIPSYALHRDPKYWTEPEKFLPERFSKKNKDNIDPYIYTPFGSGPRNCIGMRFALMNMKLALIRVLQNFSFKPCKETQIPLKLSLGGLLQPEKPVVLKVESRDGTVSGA

Compound: CC1CN(c2cnc3cnn(C(C)c4ccc(Cl)cc4Cl)c3n2)CCC1N1CCCCC1 (configuration not stated)
- AUC(0-inf) [22]: 68 ng·h/mL
- IC50 [1]: 238 nM
- CLH [23]: 121.7 mL/min/kg

Compound: CC1CN(c2cnc3c(C#N)nn(C(C)c4ccc(Cl)cc4Cl)c3n2)CCC1N1CCCCC1 (configuration not stated)
- AUC(0-inf) [22]: 82 ng·h/mL
- IC50 [1]: 251 nM
- CLH [23]: 101.7 mL/min/kg

Compound: CC1CN(c2cnc3c(C(F)(F)F)nn(C(C)c4ccc(Cl)cc4Cl)c3n2)CCC1N1CCCCC1 (configuration not stated)
- AUC(0-inf) [22]: 148 ng·h/mL
- IC50 [1]: 837 nM
- CLH [23]: 56.7 mL/min/kg

Compound: C[C@@H]1CC(c2cnc3c(C#N)nn([C@H](C)c4ccc(Cl)cc4Cl)c3n2)=CC[C@@H]1N1CCC[C@H]1C(F)(F)F
- IC50 [1]: > 5000 nM

Compound: Cc1nn([C@H](C)c2ccc(Cl)cc2Cl)c2nc(N3CC[C@@H](N4CCCCC4)[C@@H](C)C3)cnc12
- IC50 [1]: 803 nM

Compound: Cc1nn([C@H](C)c2ccc(Cl)cc2Cl)c2nc(N3CC[C@H](N4CCC[C@@H]4C)[C@H](C)C3)cnc12
- IC50 [1]: 172 nM

Compound: C[C@@H]1CC(c2cnc3c(C#N)nn([C@H](C)c4ccc(Cl)cc4Cl)c3n2)=CC[C@@H]1N1CCC[C@H]1CN
- IC50 [1]: 229 nM
- remaining at 1 h [18]: 100%
- remaining at 1 h [21]: 100%

Now from value to compound, other results behind:

- IC50 [1]: 37 nM
Compound: Cc1nn([C@H](C)c2ccc(Cl)cc2Cl)c2nc(N3CC[C@H](N4CCC[C@H]4CCC(N)=O)[C@H](C)C3)cnc12

- half-life [2]: 7.6 h
- IC50 (Cytochrome P450 2C19): > 10000 nM
- Vd [3]: 5.7 L/kg
- bioavailability [4]: 30%
- bioavailability [5]: 28%
- AUC(0-inf) [6]: 125 ng·h/mL
- clearance [7]: 12 mL/min/kg
- half-life [8]: 2.2 h
- CLH [9]: 10.7 mL/min/kg
- CLH [10]: 74.7 mL/min/kg
- bioavailability [11]: 26%
- IC50 (Cytochrome P450 3A4): > 10000 nM
- IC50 (Cytochrome P450 2D6): > 10000 nM
- IC50 [1]: 40 nM
- half-life [12]: 4.1 h
- CLH [14]: 11.3 mL/min/kg
- half-life [15]: 9.9 h
- IC50 (Cytochrome P450 2C9): > 10000 nM
- bioavailability [17]: 75%
- remaining at 1 h [18]: 81%
- Vd [19]: 9.8 L/kg
- half-life [20]: 16.4 h
- remaining at 1 h [21]: 32%
- IC50 (Cytochrome P450 1A2): > 10000 nM
Compound: C[C@@H]1CC(c2cnc3c(C#N)nn([C@H](C)c4ccc(Cl)cc4Cl)c3n2)=CC[C@@H]1N1CCC[C@H]1CO
- inhibition (Mus musculus [13]): Dose-dependent effect
- inhibition in vivo at 30 mg/kg (Mus musculus [16]): 100%

- IC50 [1]: 170 nM
Compound: Cc1nn([C@H](C)c2ccc(Cl)cc2Cl)c2nc(N3CC[C@H](N4CCC[C@H]4C(N)=O)[C@H](C)C3)cnc12

- half-life [2]: 30.3 h
- Vd [3]: 4.9 L/kg
- clearance [7]: 1.17 mL/min/kg
- bioavailability [11]: 27%
- IC50 [1]: 34 nM
- remaining at 1 h [18]: 86%
- remaining at 1 h [21]: 72%
Compound: C[C@@H]1CC(c2cnc3c(C#N)nn([C@H](C)c4ccc(Cl)cc4Cl)c3n2)=CC[C@@H]1N1CCC[C@H]1C

- IC50 [1]: 104 nM
Compound: Cc1nn([C@H](C)c2ccc(Cl)cc2Cl)c2nc(N3CC[C@H](N4CCC[C@H]4CCS(C)(=O)=O)[C@H](C)C3)cnc12

- IC50 [1]: 47 nM
Compound: Cc1nn([C@H](C)c2ccc(Cl)cc2Cl)c2nc(N3CC[C@H](N4CCC[C@H]4C)[C@H](C)C3)cnc12
